# Source: PubChem (The Scripps Research Institute Molecular Screening Center)
# TAAR1 antagonist = antagonists of human TAAR1; 360,000 tested, 1.5% active; inhibition, % at 3 µM; CHO RD-HGA16 TAAR1, Fluo-8 calcium fluorescence, antagonist; AID 624466; Q96RJ0;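 active = inhibition above a per-plate cutoff, the mean inhibition of test compounds on that plate plus 3 SD, cut at about 49% in these data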;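 note: 0% = DMSO plus EC80 beta-PEA response and 100% = DMSO alone without agonist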
# Target sequence (Q96RJ0 whole entry, looked up): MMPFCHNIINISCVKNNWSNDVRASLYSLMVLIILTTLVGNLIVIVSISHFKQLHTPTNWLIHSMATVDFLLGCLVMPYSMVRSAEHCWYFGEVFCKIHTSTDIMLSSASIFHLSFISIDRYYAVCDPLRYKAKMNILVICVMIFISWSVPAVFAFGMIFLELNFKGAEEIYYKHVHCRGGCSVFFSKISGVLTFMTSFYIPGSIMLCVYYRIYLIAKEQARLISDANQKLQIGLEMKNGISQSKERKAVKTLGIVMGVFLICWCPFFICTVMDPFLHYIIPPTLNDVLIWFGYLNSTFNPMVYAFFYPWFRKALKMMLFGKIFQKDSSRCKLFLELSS
#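 Material: CHO RD-HGA16 cells bearing hTAAR1; compound dosing: one-point dosing, 3 µM nominal final; schedule: dye loading 75 min at 37 °C, then 30 min room temperature; measured by: calcium fluorescence with Fluo-8; control set: vehicle and agonist controls; replication: n of 1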
# TAAR1 agonist = agonists of human TAAR1 | activation, % at 3 µM | Q96RJ0 | CHO RD-HGA16 TAAR1, Fluo-8 calcium fluorescence; vehicle wells 0%, saturating PEA agonist 100% | 360,000 tested, 0.99% active;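 active = activation above the mean activation of all test compounds in the run plus 3 SD, cut at about 38% in these data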
#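 System: CHO-derived RD-HGA16 cells with stable Gα16 and human TAAR1. Times: 17-24 h plating, Fluo-8 75 min 37 °C, 30 min RT. Measured by: calcium-sensitive Fluo-8 signal, excitation 470-495, emission 515-575 nm. Read-out basis: % activation relative to PEA EC100 response. Control set: DMSO and PEA EC100. Repeats: no replicates (n 1).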
# OX1R antag-1 = antagonists of human orexin 1 receptor (OX1R) | O43613 | OX1R-expressing cells, FRET antagonist read-out | inhibition, % at 6.6 µM | 330,000 tested, 1.8% active | AID 485270; in the data active = inhibition mostly above about 38%, no sharp cut-off; inactive = mostly below about 40%;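 note: 0% = agonist challenge alone and 100% = reference antagonist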
# GalR3 antagonist = human GalR3 antagonism. O60755. 360,000 tested, 0.44% active. HEK293 GalR3-CNG cAMP membrane potential fluorescence; galR3 body fused to GalR1 C-terminus. inhibition, % at 3 µM;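 active = inhibition above the screen-wide average plus 3 SD, cut at about 13% in these data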;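 note: forskolin and galanin both at EC90 stimulate the cells; cAMP rise reported by CNG channel membrane potential dye signal; 0% = forskolin plus galanin with DMSO and 100% = forskolin alone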
# Target sequence (O60755 1-299 limits assumed): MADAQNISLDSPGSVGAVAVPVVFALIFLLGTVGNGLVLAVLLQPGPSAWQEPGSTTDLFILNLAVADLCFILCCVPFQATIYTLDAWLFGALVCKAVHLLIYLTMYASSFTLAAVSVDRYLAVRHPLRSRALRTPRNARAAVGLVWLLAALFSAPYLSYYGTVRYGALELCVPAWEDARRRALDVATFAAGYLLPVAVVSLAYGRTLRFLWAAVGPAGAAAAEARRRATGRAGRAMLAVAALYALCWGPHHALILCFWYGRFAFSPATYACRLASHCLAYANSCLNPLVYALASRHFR
# CHO parental Ca = signal in parental CHO cells, OX1R antagonist counter-screen. AID 463079. parental CHO-K1, ATP-induced calcium, Fluo-8 fluorescence. 330,000 tested, 0.63% active. inhibition, % at 5.6 µM;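 active = inhibition above that plate's mean sample inhibition plus 3 SD, cut at about 26% in these data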;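 note: 0% = ATP-challenged DMSO wells and 100% = DMSO wells without ATP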
#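 Test system: untransfected parental CHO cell line; also added: ATP stimulus; dosing: 5.6 µM, single dose; signal: calcium-sensitive Fluo-8 fluorescence; measure: percent inhibition of ATP-evoked calcium rise, normalized to controls; benchmarks: low control ATP plus DMSO, high control DMSO only; replication: one well per compound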
# OX1R antag-2 = antagonists of human orexin 1 receptor. O43613. CHO/OX1R cells, Fluo-8 calcium fluorescence, orexin A. inhibition, % at 5 µM. 330,000 tested, 0.43% active;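 active = inhibition above its plate's threshold, mean inhibition of all tested compounds on the plate plus 3 SD, cut at about 37% in these data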;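 note: 0% = orexin A challenge wells and 100% = SB-334867-A antagonist wells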
# TAAR1 ag conf = human TAAR1 agonism, confirmed | shares compounds with TAAR1 agonist | CHO RD-HGA16 TAAR1, Fluo-8 calcium fluorescence; scaled: DMSO 0%, maximal phenethylamine 100% | activation, % at 3 µM | 2,400 tested, 82% active | AID 651783;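 active = activation above a cutoff set at the run's mean compound activation plus 3 SD, cut at about 39% in these data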
# Ga16 nonsel ag = nonselective agonist in parental cells, TAAR1 agonist counter-screen | AID 651787 | CHO-Ga16 parental, Fluo-8 calcium fluorescence; normalized to maximal ATP response, DMSO zero | 2,400 tested, 50% active | activation, % at 3 µM | shares compounds with TAAR1 agonist;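 active = activation above the run cutoff, the mean activation over all tested wells plus 3 SD, cut at about 12% in these data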;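 note: 0% = DMSO wells and 100% = maximal ATP response on the peak over basal ratio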
# TAAR1 desens = TAAR1 response desensitization, agonist counter-screen | shares compounds with TAAR1 agonist | CHO RD-HGA16 hTAAR1, Fluo-8 calcium, beta-PEA response inhibition | inhibition, % at 3 µM | 2,400 tested, 46% active | AID 651951;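 active = inhibition above the run cutoff, the mean inhibition of all test compounds plus 3 SD, cut at about 49% in these data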;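 note: beta-PEA stimulus applied at its EC80; loss of beta-PEA calcium signal after compound pretreatment read as receptor desensitization; 0% = DMSO with beta-PEA at EC80 and 100% = DMSO alone without agonist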
# Ga16 nonsel ant = nonselective Ga16 antagonism, counter-screen; shares compounds with TAAR1 agonist; CHO-Ga16 ATP-induced calcium, Fluo-8 fluorescence; inhibition, % at 3 µM; 2,400 tested, 39% active; AID 651952;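 active = inhibition above the plate's mean compound inhibition plus 3 SD, computed per plate, cut at about 22% in these data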;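 note: 0% = EC80 ATP with DMSO and 100% = DMSO wells without ATP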
# Active calls of the source: *; x = not tested or not shown. A selection: hits, their analogues and other compounds. The true share with any hit is near 4.3%.
SMILES,TAAR1 antagonist,TAAR1 agonist,OX1R antag-1,GalR3 antagonist,CHO parental Ca,OX1R antag-2,TAAR1 ag conf,Ga16 nonsel ag,TAAR1 desens,Ga16 nonsel ant
CCOc1ccccc1N1CCN(c2ncnc3scc(-c4ccc(OC)cc4)c23)CC1,7.0,-0.6,4.8,-0.2,-21.5,-17.0,x,x,x,x
CCOC(=O)Cn1nnc(-c2ccccc2)n1,-17.9,10.4,6.2,0.5,-2.9,4.0,x,x,x,x
C[C@@H]1CN([C@@H](C)CO)C(=O)c2cc(Br)cnc2O[C@H]1CN(C)C(=O)c1ccncc1,-16.4,-0.5,x,0.0,x,x,x,x,x,x
CCN(Cc1ccc(Br)s1)C(=O)CSc1nnc(C2CC2)n1C1CC1,-22.2,8.3,x,-1.3,x,x,x,x,x,x
CCCCn1c(Nc2ccccc2)nc2ccccc21,6.5,45.5*,3.5,-3.6,-13.2,-22.5,2.8,0.5,4.6,6.7
CCCCc1c(-c2ccccc2OC)ncn1CCc1ccccc1,34.4,61.2*,x,-10.7,x,x,76.7*,11.5*,66.1*,27.4*
CN(Cc1ccccc1F)C(=O)c1cccc(NC(=O)CC2SC(N3CCCCC3)=NC2=O)c1 (configuration not stated),2.1,0.3,x,5.6,x,x,x,x,x,x
CC(=C/c1ccccc1)/C=N/n1cnnc1,25.4,96.4*,2.7,-4.9,6.5,-9.8,37.2,59.0*,19.4,16.7
CS(=O)(=O)N(CC(=O)N1CCc2ccccc2C1)c1cccc([N+](=O)[O-])c1,-2.3,59.7*,10.4,-8.9,-5.7,-18.0,53.9*,1.5,12.9,10.7
CCCNC(=O)c1cc(-c2ccc3c(c2)OCO3)on1,-14.1,2.1,13.1,4.1,-6.1,-18.3,x,x,x,x
Cc1cc2nc(NCCCO)n(CC(=O)c3cc(C(C)(C)C)c(O)c(C(C)(C)C)c3)c2cc1C,44.1,49.4*,17.4,-2.9,8.6,5.1,53.3*,29.7*,41.4,34.3*
CCc1ccc(C(=O)NCc2ccc(Cl)cc2)cc1,33.3,64.6*,15.4,1.9,5.0,-14.7,2.5,21.5*,7.6,15.5
COc1ccc(NS(=O)(=O)c2ccc(C(=O)N3CCC(C)CC3)cc2)cc1,26.5,91.3*,9.1,-5.5,3.0,21.2,76.5*,40.2*,39.5,26.3*
CCC(=O)OCC(=O)[C@@]1(OC(=O)CC)[C@@H](C)C[C@H]2[C@@H]3CCC4=CC(=O)C=C[C@]4(C)[C@@]3(Cl)[C@@H](O)C[C@@]21C,-25.9,-1.4,18.6,x,-25.2,-34.2,x,x,x,x
CC(C)(C)NC(=S)NNC(=O)[C@H]1C[C@@H]1c1ccccc1,-3.1,0.5,-3.1,-5.0,7.3,-10.6,x,x,x,x
O=C(COC(=O)/C=C/c1cccc(F)c1)NC1CCCCCC1,54.5*,64.0*,6.4,-6.0,-1.9,5.3,87.9*,37.9*,72.4*,19.1
CC1CCc2c(sc(NS(=O)(=O)c3ccccc3)c2C(=O)OC(C)C)C1 (configuration not stated),17.4,42.9*,23.2,3.5,-6.5,-16.7,23.8,18.9*,25.9,25.8*
Cc1ccc(SC/C(O)=C(\C#N)c2nc3ccccc3n2C)cc1,55.7*,51.5*,30.6,1.6,-5.1,-19.8,31.4,51.4*,18.6,53.0*
CCCCN(C=O)c1c(CC)nc2ccc(C(=O)N3CCN(S(=O)(=O)CC)CC3)cn12,-20.7,0.7,x,-4.1,x,x,x,x,x,x
COc1cc(C(C)=O)ccc1OCC(=O)OC(C)C(=O)c1ccc(F)cc1 (configuration not stated),0.8,4.6,4.7,-4.9,-3.6,-25.1,x,x,x,x
O=C(NCCN1CCC(n2c(=O)[nH]c3ccccc32)CC1)c1ccccc1C(F)(F)F,3.0,3.5,x,-5.2,x,x,x,x,x,x
CN(CC(=O)NCc1ccccc1)CC(=O)Nc1ccc(Cl)c(C(F)(F)F)c1,-4.8,72.6*,11.5,-2.7,-4.2,5.8,82.1*,24.9*,60.3*,33.7*
O=S(=O)(Nc1ccc(S(=O)(=O)Nc2cccc3ccccc23)cc1)c1ccccc1,12.4,41.3*,9.6,-4.8,-3.0,6.6,40.5*,11.3,23.6,16.5
CC(C(=O)Nc1cc([N+](=O)[O-])ccc1Cl)N1CCN(c2ccccc2O)CC1 (configuration not stated),16.4,4.9,27.9,-1.6,-11.3,-16.9,x,x,x,x
COc1cc(C(c2nnnn2C2CCCC2)N2CCc3ccccc3C2)ccc1O (configuration not stated),99.8*,85.1*,10.0,-1.8,-13.6,-4.0,90.7*,0.1,97.4*,6.9
SMILES,TAAR1 antagonist,TAAR1 agonist,OX1R antag-1,GalR3 antagonist,CHO parental Ca,OX1R antag-2,TAAR1 ag conf,Ga16 nonsel ag,TAAR1 desens,Ga16 nonsel ant
CC1=C(C(=O)N2CCCCCC2)CC(CC(=O)NC2CCCCC2)C(=O)N1CCC1=CCCCC1 (configuration not stated),16.2,-1.1,x,-9.5,x,x,x,x,x,x
CCCOc1ccc2oc(=O)c3c(c2c1)CCCN3C(=O)CN1CCc2ccccc2C1,2.6,72.7*,19.0,-4.0,-16.5,-23.3,53.7*,-0.7,12.7,10.6
COc1cc(C(=O)NCc2nnc(SCC(=O)N3CCCCCC3)o2)cc(OC)c1OC,-40.0,1.7,-1.1,-9.6,-17.0,-7.1,x,x,x,x
CCOC(=O)Cc1c[nH]c2ccc([N+](=O)[O-])cc12,6.0,0.5,x,-5.9,x,x,x,x,x,x
O=C(NCCCn1ccnc1)c1ccc(-c2cccc(Cl)c2Cl)o1,12.4,63.2*,6.6,-3.4,-24.6,-19.2,49.8*,33.3*,16.8,6.6
O=C1CN(C(=O)c2cccs2)c2ccccc2N1,-8.9,0.8,5.7,2.4,-13.5,1.3,x,x,x,x
